High-throughput results (PubChem)
Shown are actives, neighbours in structure and some others; about 3% of the full set was active somewhere.
M4 antag: antagonists of human muscarinic M4 receptor (CHRM4) | P08173 | CHO-hM4 cells, ACh EC80, Fluo-8 calcium fluorescence | inhibition, % at 3 µM | 0.73% of 360,000 active;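 active = inhibition above its plate's cutoff, the mean inhibition of sample wells plus 3 SD, cut at about 27% in these data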;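 also: 0% = acetylcholine EC80 with DMSO and 100% = DMSO without agonist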
Target sequence (P08173 whole entry, looked up): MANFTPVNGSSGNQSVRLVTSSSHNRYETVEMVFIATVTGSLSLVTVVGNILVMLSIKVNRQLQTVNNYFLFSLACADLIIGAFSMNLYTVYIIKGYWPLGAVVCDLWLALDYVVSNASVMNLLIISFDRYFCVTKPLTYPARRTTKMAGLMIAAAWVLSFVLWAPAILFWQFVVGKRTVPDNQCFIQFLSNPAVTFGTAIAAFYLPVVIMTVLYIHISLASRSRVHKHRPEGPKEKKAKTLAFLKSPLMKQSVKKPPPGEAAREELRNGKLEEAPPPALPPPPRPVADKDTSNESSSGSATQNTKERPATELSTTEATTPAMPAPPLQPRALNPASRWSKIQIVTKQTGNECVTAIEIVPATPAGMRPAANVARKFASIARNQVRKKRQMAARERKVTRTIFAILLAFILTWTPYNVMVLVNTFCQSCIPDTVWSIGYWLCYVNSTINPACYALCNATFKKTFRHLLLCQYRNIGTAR
CHRM4 agonist: CHRM4 agonism in calcium assay. 0.14% of 360,000 active. AID 624127. CHO-K1 hM4/Gqi5, Fluo-8 calcium fluorescence; vehicle 0%, full acetylcholine response 100%. activation, % at 3 µM;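 active = activation above the run mean over all test wells plus 3 SD, cut at about 32% in these data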;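 also: peak over basal fluorescence ratio per well then scaled between controls; 0% = DMSO wells and 100% = acetylcholine at EC100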
TAAR1 antagonist: human TAAR1 antagonism; Q96RJ0; CHO RD-HGA16 TAAR1, Fluo-8 calcium fluorescence, antagonist; inhibition, % at 3 µM; 1.5% of 360,000 active; AID 624466;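 active = inhibition above a per-plate cutoff, the mean inhibition of test compounds on that plate plus 3 SD, cut at about 49% in these data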;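 also: 0% = DMSO plus EC80 beta-PEA response and 100% = DMSO alone without agonist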
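System: RD-HGA16 CHO cells with stable hTAAR1 and Gα16 | Probe or stimulus: EC80 β-phenethylamine stimulus | Dosing: 3 µM, single point | Times: Dye loading 75 min at 37 °C, then 30 min room temperature | Measured by: Fluo-8 calcium-sensitive fluorescence | Read-out basis: % inhibition of agonist calcium response | Replicates: n of 1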
CHRM4 PAM: CHRM4 positive allosteric modulation; P08173; CHO-K1 hM4/Gqi5, Fluo-8 calcium fluorescence, ACh EC20; 0% = ACh EC20, 100% = maximal ACh; activation, % at 3 µM; 0.4% of 360,000 active;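 active = activation above its plate's cutoff, the mean activation of sample wells plus 3 SD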
TAAR1 ag: human TAAR1 agonism; Q96RJ0; CHO RD-HGA16 TAAR1, Fluo-8 calcium fluorescence; vehicle wells 0%, saturating PEA agonist 100%; activation, % at 3 µM; 0.99% of 360,000 active; AID 624467;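 active = activation above the mean activation of all test compounds in the run plus 3 SD, cut at about 38% in these data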
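Test system: RD-HGA16 (CHO) cells co-expressing Gα16 and hTAAR1 / Benchmarks: DMSO vehicle as 0%, PEA at EC100 as 100% / Repeats: no replicates (n 1) / Measure: % activation from peak over basal fluorescence ratio, DMSO-to-PEA scaled / Timing: 17-24 h plating, Fluo-8 75 min 37 °C, 30 min RT / Technique: kinetic Fluo-8 calcium fluorescence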
TAAR1 ag confirm: confirmation of human TAAR1 agonists; shares compounds with TAAR1 ag; CHO RD-HGA16 TAAR1, Fluo-8 calcium fluorescence; scaled: DMSO 0%, maximal phenethylamine 100%; activation, % at 3 µM; 82% of 2,400 active; AID 651783;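 active = activation above a cutoff set at the run's mean compound activation plus 3 SD, cut at about 39% in these data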
Ga16 ag counter: nonselective agonism, TAAR1 counter-screen. shares compounds with TAAR1 ag. CHO-Ga16 parental, Fluo-8 calcium fluorescence; normalized to maximal ATP response, DMSO zero. activation, % at 3 µM. 50% of 2,400 active. AID 651787;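 active = activation above the run cutoff, the mean activation over all tested wells plus 3 SD, cut at about 12% in these data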;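 also: 0% = DMSO wells and 100% = maximal ATP response on the peak over basal ratio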
TAAR1 desens: counter-screen for human TAAR1 agonists: agonists that desensitize TAAR1 | 46% of 2,400 active | CHO RD-HGA16 hTAAR1, Fluo-8 calcium, beta-PEA response inhibition | shares compounds with TAAR1 ag | inhibition, % at 3 µM;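 active = inhibition above the run cutoff, the mean inhibition of all test compounds plus 3 SD, cut at about 49% in these data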;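 also: beta-PEA stimulus applied at its EC80; loss of beta-PEA calcium signal after compound pretreatment read as receptor desensitization; 0% = DMSO with beta-PEA at EC80 and 100% = DMSO alone without agonist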
Ga16 nonsel ant: nonselective Ga16 antagonist in TAAR1 agonist counter-screen | shares compounds with TAAR1 ag | CHO-Ga16 ATP-induced calcium, Fluo-8 fluorescence | inhibition, % at 3 µM | 39% of 2,400 active;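 active = inhibition above the plate's mean compound inhibition plus 3 SD, computed per plate, cut at about 22% in these data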;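 also: 0% = EC80 ATP with DMSO and 100% = DMSO wells without ATP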
An asterisk follows results filed as active.

Screening Cc1cc(C)c(OCC(=O)Nc2ccccc2N2CCOCC2)c(C)c1 returned M4 antag 34.7*, CHRM4 agonist 31.5, TAAR1 antagonist 54.7*, CHRM4 PAM -16.9, TAAR1 ag 61.1*, TAAR1 ag confirm 43.2*, Ga16 ag counter 34.1*, TAAR1 desens 55.6* and Ga16 nonsel ant 51.6*.
For O=C(Cn1sc2ccccc2c1=O)Nc1ccc(F)cc1 the results were M4 antag 6.5, CHRM4 agonist 14.9, TAAR1 antagonist 16.9, CHRM4 PAM -2.6, TAAR1 ag 54.8*, TAAR1 ag confirm 59.1*, Ga16 ag counter 39.1*, TAAR1 desens 32.6 and Ga16 nonsel ant 21.7*.
Screening COc1ccc(NC(=O)c2cc(-c3ccc(OC)c(OC)c3)nc3ccccc23)c(OC)c1 returned M4 antag -2.8, CHRM4 agonist 12.1, TAAR1 antagonist 42.6, CHRM4 PAM -13.8 and TAAR1 ag 10.4.
Screening COCCNC(=S)N(C)[C@H]1C[C@H]2c3[nH]c4cccc(-c5ccccc5)c4c3CCN2C(=O)[C@H]1[C@H](C)O returned TAAR1 antagonist -7.4 and TAAR1 ag 0.5.
Cc1ccccc1NC(=S)N(C)CCc1ccccn1 was read as M4 antag -1.2, CHRM4 agonist 1.7, TAAR1 antagonist 6.7, CHRM4 PAM -2.5, TAAR1 ag 58.2*, TAAR1 ag confirm 61.4*, Ga16 ag counter 2.2, TAAR1 desens 14.9 and Ga16 nonsel ant 7.7.
CCOC(=O)C(NCCc1ccccc1)(NC(=O)CC)C(F)(F)F (stereo unspecified) was read as M4 antag -3.3, CHRM4 agonist 0.8, TAAR1 antagonist 51.6*, CHRM4 PAM 19.4, TAAR1 ag 94.2*, TAAR1 ag confirm 97.8*, Ga16 ag counter 4.7, TAAR1 desens 80.0* and Ga16 nonsel ant -2.4.
CC1(C(=O)NCc2ccccc2)CN(S(C)(=O)=O)CC(=O)N1Cc1cccc(C(F)(F)F)c1 (stereo unspecified) was read as M4 antag -16.0, CHRM4 agonist 8.8, TAAR1 antagonist -2.3, CHRM4 PAM 2.1 and TAAR1 ag 2.0.
For NC(=O)N/N=C/c1ccc([N+](=O)[O-])o1 the results were M4 antag -0.3, CHRM4 agonist 1.2, TAAR1 antagonist -13.3, CHRM4 PAM -2.2 and TAAR1 ag 1.5.
For C/C(=N\Nc1ncnc2sc(C)c(C)c12)c1ccccn1 the results were M4 antag -17.2, CHRM4 agonist 2.2, TAAR1 antagonist 104.2*, CHRM4 PAM 5.0, TAAR1 ag 135.3*, TAAR1 ag confirm 94.6*, Ga16 ag counter 95.0*, TAAR1 desens 83.8* and Ga16 nonsel ant 85.8*.
CN1OC[C@@H]2CN(S(=O)(=O)c3ccccc3)[C@H](c3ccccc3Br)C[C@@H]21 was read as M4 antag -13.4, CHRM4 agonist 0.1, TAAR1 antagonist -17.6, CHRM4 PAM 1.0 and TAAR1 ag 3.5.
For Cn1c(N)c(C#N)c(-c2ccccc2)c(C#N)c1=O the results were M4 antag -1.0, CHRM4 agonist 0.9, TAAR1 antagonist 5.4, CHRM4 PAM 3.8 and TAAR1 ag 1.7.
